Drawing on ChEMBL document CHEMBL2321816, “Synthesis and antitumor evaluation of arctigenin derivatives based on antiausterity strategy” (Eur J Med Chem, 2013), this text covers PC50, Activity and inhibition for 16 compounds.

Data set [1] concerns PANC-1. Kind of data set: Cytotoxicity against human PANC1 cells assessed as cell viability after 3 hrs by WST-8 cells. In kind it is functional. The essentials:
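PANC-1 cells, 2 × 10⁴/well, grown 24 h in DMEM at 37 °C in 5% CO₂. Cells were PBS-washed and then exposed 24 h to serial dilutions in nutrient-deprived medium or in normal DMEM. After a PBS wash, WST-8 in DMEM was added for 3 h and A450 was read. Viability was taken against blank and control from the mean of three wells. PC50 is the concentration killing 50% of cells preferentially in NDM.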
For orientation: Tetrazolium assays rely on reduction of a dye to a coloured formazan, in cell work by metabolically active cells.

Data set [2] is filed under the species Mus musculus. The data set is described as follows: Toxicity in human Capan1 cells injected BALB/cAJcl-nu-nu mouse assessed as body weight at 50 ug for 6 days in a week upto 28th days treatment started on 15th day tumor injection. In kind it is organism-based. As to conditions: capan-1, 144 h. The essentials:
(§1)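 Female BALB/cAJcl-nu/nu mice, five weeks old, injected s.c. on the right back with 5 × 10⁶ CAPAN-1 cells in DMEM. At two weeks, mice with tumors around 5 mm were randomized to treatment or vehicle groups. Drug was given from a DMSO stock (10 mg/mL) diluted in saline, 0.2 mL i.p., 6 days/week for 4 weeks. Body weight and tumor size were taken weekly. Tumors were weighed wet at the end.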

The species entered for data set [3] is Mus musculus. Kind of data set: Toxicity in human Capan1 cells injected BALB/cAJcl-nu-nu mouse assessed as behavior at 50 ug for 6 days in a week upto 28th days treatment started on 15th day tumor injection. In kind it is organism-based. As to conditions: capan-1, 144 h. A digest of the protocol: as §1
Data set [4] concerns CAPAN-1. Kind of data set: Antitumor activity against human Capan1 cells injected into BALB/cAJcl-nu-nu mouse assessed as reduction in tumor weight at 50 ug for 6 days in a week upto 28th days treatment started on 15th day tumor injection. In kind it is functional. The essentials: as §1

Active and inactive are the calls of the source. The calls are words filed in the database; no cut-off is given here.

For the compound `CCCOc1cc(C[C@H]2C(=O)OC[C@@H]2Cc2ccc(OC)c(OC)c2)ccc1O`, the PC50 in data set [1] worked out at 3.74 µM.
With `COc1cc(C[C@H]2C(=O)OC[C@@H]2Cc2ccc(OC)c(OC)c2)ccc1O` [ARCTIGENIN], the Activity entry in data set [2] and in data set [3] was “Non-toxic” each time. The PC50 in data set [1] turned out to be 0.8 µM. The inhibition entry in data set [4] is “Active”.
For the compound `CCCOc1cc(C[C@H]2C(=O)OC[C@@H]2Cc2ccc(OC)c(OCCC)c2)ccc1O`, in data set [1], the PC50 came out at 13.6 µM.
`CCOc1cc(C[C@H]2C(=O)OC[C@@H]2Cc2ccc(OCC)c(OC)c2)ccc1O`: the PC50 in data set [1] is 4.77 µM.
Same read-out and setting: then `CCOc1ccc(C[C@H]2COC(=O)[C@@H]2Cc2ccc(O)c(OC)c2)cc1OC`, with 0.49 µM; and `CCCCCCOc1cc(C[C@H]2C(=O)OC[C@@H]2Cc2ccc(OC)c(OC)c2)ccc1O`, with 3.89 µM.
In the case of `CCOc1ccc(C[C@H]2COC(=O)[C@@H]2Cc2ccc(O)c(OC)c2)cc1OCC`, the PC50 in data set [1] stood at 4.85 µM.
Still for that read-out and setting: next, `COc1ccc(C[C@H]2COC(=O)[C@@H]2Cc2ccc(O)c(OC(C)C)c2)cc1OC`: 4.16 µM.
Still for that read-out and setting: next, `CCOc1cc(C[C@H]2C(=O)OC[C@@H]2Cc2ccc(OC)c(OC)c2)ccc1O`: 3.74 µM; `CCOc1cc(C[C@H]2C(=O)OC[C@@H]2Cc2ccc(OC)c(OCC)c2)ccc1O`: 0.66 µM; `CCOc1cc(C[C@H]2COC(=O)[C@@H]2Cc2ccc(O)c(OC)c2)ccc1OC`: 4.71 µM.
On the same count and under the same terms, next, `CCCCOc1cc(C[C@H]2C(=O)OC[C@@H]2Cc2ccc(OC)c(OC)c2)ccc1O`: 7.14 µM; `COc1ccc(C[C@H]2COC(=O)[C@@H]2Cc2ccc(O)c(OCCO)c2)cc1OC`: 7.7 µM.
In the case of `CCOc1cc(C[C@H]2C(=O)OC[C@@H]2Cc2ccc(OCC)c(OCC)c2)ccc1O`, the Activity entry in data set [2] and in data set [3] was “Non-toxic” each time. Further, the PC50 in data set [1] amounted to 0.78 µM. Also, the inhibition result in data set [4] was “Active”.
On to `CCCOc1cc(C[C@H]2C(=O)OC[C@@H]2Cc2ccc(OCC)c(OCCC)c2)ccc1O`, for which, in data set [1], the PC50 came to 28.6 µM.
On the same count and under the same terms, then `CCCOc1cc(C[C@H]2C(=O)OC[C@@H]2Cc2ccc(OC)c(OCC)c2)ccc1O`, with 3.54 µM.
